One experiment concerns Plasmodium falciparum. Nature of the experiment: Antiplasmodial activity against Plasmodium falciparum 3D7 infected human erythrocytes by Giemsa staining. It counts as functional, organism-based. A digest of the protocol: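 Human malaria parasites were kept in culture, and the test samples were made up as DMSO stock solutions before assay.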
The test system of the next experiment is HeLa. Nature of the experiment: Cytotoxicity against human HeLa cells. It is filed as cell-based.
The next experiment relates to Aorta. Nature of the experiment: Vasodilation activity in Wistar rat endothelium-intact thoracic aortic ring assessed as inhibition of phenylepinephrine-induced contraction at 30 uM. It is filed as functional. Also on record: scale not given: the % may be the effect or the level left.

Structures are written as SMILES. In brackets after ≈: the same amount, converted by molar mass.

From ChEMBL document CHEMBL1152328, “Alstiphyllanines A-D, indole alkaloids from Alstonia macrophylla” (J Nat Prod, 2009) come the findings set out here.

For orientation: IC50 means the concentration that gives 50% inhibition. As for `C/C=C1/C[N+]2(C)[C@@H]3C[C@@]45c6cc(OC)ccc6N(C)[C@]4(O3)[C@@H]2C[C@@H]1[C@@]5(COC(=O)c1ccc(OC)c(OC)c1)C(=O)OC` (some centres not stated) [ALSTIPHYLLANINE B], the IC50 was 0.34 µg/mL with Plasmodium falciparum and greater than 25 µg/mL in the experiment with HeLa. The Activity in the experiment on Aorta was found to be 35%.

As to `C/C=C1\C[N+]2([O-])[C@H]3C[C@@H]1[C@]1(C(=O)OC)[C@@H](OC(C)=O)[C@]4(C[C@@H]12)c1ccccc1N(C)[C@H]34` [ALSTIPHYLLANINE A], the IC50 is 6.85 µg/mL (≈ 16.1 µM) in the experiment with Plasmodium falciparum and greater than 25 µg/mL with HeLa. The Activity with Aorta came to 70%.

In the case of `C/C=C1/C[N+]2(C)[C@@H]3C[C@@]45c6cc(OC)ccc6N(C)[C@]4(O3)[C@@H]2C[C@@H]1[C@@]5(COC(=O)c1cc(OC)c(OC)c(OC)c1)C(=O)OC` (some centres not stated) [ALSTIPHYLLANINE C], the results for the IC50 in the experiment with Plasmodium falciparum and in the experiment on HeLa were 6.2 µg/mL and greater than 25 µg/mL, respectively. For the same compound, in the experiment on Aorta, the Activity stood at 40%.

As to `C/C=C1/CN2[C@@H]3C[C@@]45c6cc(OC)ccc6N(C)[C@]4(O3)[C@@H]2C[C@@H]1[C@@]5(COC(=O)c1cc(OC)c(OC)c(OC)c1)C(=O)OC` [ALSTIPHYLLANINE D], the figures for the IC50 in the experiment on Plasmodium falciparum and with HeLa were 2.75 µg/mL (≈ 4.53 µM) and greater than 25 µg/mL, respectively. For the same compound, in the experiment on Aorta, the Activity amounted to 42%.
